# Compound activity: PubChem, several laboratories
# Shown are actives, neighbours in structure and some others; about 4.3% of the full set was active somewhere.
# CR mimetic SO – lowers age-related superoxide in aged yeast cells | 330,000 compounds, 0.18% hits | S. cerevisiae aged cells, superoxide DHE fluorescence; active compounds read low | superoxide response (% of plate mean), % at 10 µM;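 active = superoxide response under a set limit, about three screen SD below normal, cut at about 65% in these data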;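 also: yeast aged for seven days with compound at 30 °C before DHE staining; 100% = average MFI of all compound-treated wells on the plate with controls excluded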
# SR-BI HDL uptake – mouse SR-BI HDL lipid transfer inhibition. Q61009. ldlA[mSR-BI] CHO cells, DiI-HDL uptake fluorescence, 3 h. inhibition, % at 12.5 µM. 320,000 compounds, 0.96% hits;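 active = mean replicate inhibition of at least 70% and a set share of replicates each scoring 70 or more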;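 also: 0% = median of neutral control wells and 100% = median of positive control wells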
# Lipid droplet – hepatic lipid droplet formation modulation. AML12 mouse hepatocytes, oleate lipid droplets, BODIPY imaging. inhibition, % at 6.5 µM. 240,000 compounds, 0.4% hits;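 active = lipid droplet intensity inhibited by at least 50%, with more than 500 cells counted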
#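 Test system: AML12 hepatocytes (mouse); reagent: oleate loading, 100 µM; dosing: one dose, 6.5 µM compound; incubation: overnight exposure; signal: fluorescence imaging, 20x objective, two fields per well; read-out basis: % inhibition of corrected integrated BODIPY droplet signal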
# AHR act – activates the human aryl hydrocarbon receptor. P35869. AHR-responsive luciferase reporter cells, luminescence. activation, % at 5 µM. 320,000 compounds, 2.5% hits; in the data active = activation above about 47%;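 also: 0% = vehicle wells and 100% = reference agonist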
# SMARCA2 act – SMARCA2 function activation, primary screen; MG213 cells, MMTV-luciferase reporter, dexamethasone, overnight; activation, % at 9.1 µM; 370,000 compounds, 1% hits; in the data active = activation above about 7.8%;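 also: 0% = vehicle wells and 100% = reference activator wells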
# SR-BI DiI-HDL act – SR-BI HDL lipid transfer activation. CHO ldlA[mSR-BI] cells, DiI-HDL uptake fluorescence, 3 h; 100 = double the neutral-control signal. activation, % at 12.5 µM. 320,000 compounds, 0.096% hits;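 active = mean replicate activation of at least 60% and every replicate at or above 60%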;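 also: 0% = median plate neutral-control signal and 100% = twice that signal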
#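 system = CHO ldlA[mSR-BI] cells, LDL receptor-null, SR-BI overexpressing | medium = Ham's F12 with 0.5% BSA, HEPES 25 mM, pH 7.4 | probe or stimulus = DiI-HDL 10 µg/mL | compound dosing = single-point compound dose | incubation = compound exposure 3 h, 37 °C | technique = DiI fluorescence, bottom read | read-out = cell-associated DiI fluorescence as measure of HDL uptake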
# AHR act confirm – confirmation of human aryl hydrocarbon receptor activators. shares compounds with AHR act. human cells, AHR-responsive luciferase reporter, luminescence. activation, % at 9 µM. 2,300 compounds, 87% hits. AID 2845; in the data active = activation above about 49%;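 also: HepG2 hepatoma cells carrying a DRE-driven firefly luciferase reporter; 0% = vehicle wells and 100% = reference agonist wells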
# PXR counter – PXR activation, counter-screen for AHR activators; shares compounds with AHR act; cell-based PXR reporter, luciferase luminescence; activation, % at 11.6 µM; 2,300 compounds, 88% hits; AID 434939; in the data active = activation above about 11%;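 also: human hepatoma DPX-2 cells expressing full-length human PXR; 0% = DMSO and 100% = reference agonist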
# Target sequence (O75469 whole entry, looked up): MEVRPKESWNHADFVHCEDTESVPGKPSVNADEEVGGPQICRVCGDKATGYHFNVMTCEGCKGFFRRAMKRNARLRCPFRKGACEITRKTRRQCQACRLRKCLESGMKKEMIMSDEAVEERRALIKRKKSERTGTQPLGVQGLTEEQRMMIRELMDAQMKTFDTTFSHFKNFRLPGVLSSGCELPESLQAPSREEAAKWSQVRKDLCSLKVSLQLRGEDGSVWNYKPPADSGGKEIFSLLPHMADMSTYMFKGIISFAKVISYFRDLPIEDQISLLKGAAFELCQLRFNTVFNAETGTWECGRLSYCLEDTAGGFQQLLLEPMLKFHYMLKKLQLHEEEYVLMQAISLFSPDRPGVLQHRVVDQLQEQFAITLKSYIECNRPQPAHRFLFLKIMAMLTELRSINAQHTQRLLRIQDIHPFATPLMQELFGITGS
# Numbers without * were called inactive; nt = no result given.
SMILES,CR mimetic SO,SR-BI HDL uptake,Lipid droplet,AHR act,SMARCA2 act,SR-BI DiI-HDL act,AHR act confirm,PXR counter
CCCc1nnc(NC(=S)Nc2ccccc2)s1,96.2,11.2,16.6,8.7,4.6,-11.2,nt,nt
CCc1nc2oc3ccccc3c(=O)c2c(=O)n1-c1ccccc1,95.1,-5.7,0.7,98.9*,0.4,5.7,117.9*,23.5*
Cc1ccc(CN2CCCCC(NC(=O)c3cccc(F)c3)C2=O)cc1 (stereo unspecified),nt,nt,nt,nt,0.1,nt,nt,nt
Nc1nc(Nc2ccc(Cl)cc2)nc(NCCO)c1[N+](=O)[O-],104.8,nt,5.6,110.9*,-0.1,nt,193.0*,24.6*
Cn1ncc(C(=O)Nc2ccc(OC(F)(F)F)cc2)c1-n1cccc1,82.0,15.7,2.0,80.4*,-3.2,-15.7,99.6*,30.4*
O=C(N/N=C\c1ccccc1)c1ccccc1-n1cccc1,110.0,-21.2,-11.2,92.3*,3.0,21.2,110.6*,37.8*
CNC12CCc3cc(OC)c(OC)c(c31)-c1cc3c(cc1C2)OCO3 (stereo unspecified),nt,nt,nt,nt,-2.5,nt,nt,nt
COc1cc(C(=O)NCC(=O)NC(C)CCc2ccccc2)cc(OC)c1OC (stereo unspecified),86.7,-10.0,3.8,4.9,-2.0,10.0,nt,nt
C=CCN1[C@@H](C)COc2cccc(N3CCSCC3)c2S1(=O)=O,nt,nt,nt,nt,5.5,nt,nt,nt
Cc1ccc(-c2cc(-c3cccs3)[nH]n2)c(O)c1,90.4,22.2,13.7,109.1*,5.7,-22.2,118.0*,nt
Cc1cccc(C(=O)N=c2sccn2C)c1[N+](=O)[O-],91.0,7.5,-35.4,99.0*,2.8,-7.5,81.6*,141.8*
Cc1cc(=O)[nH]c(N/N=C/c2ccccc2Cl)n1,98.0,0.1,8.7,11.8,1.1,-0.1,nt,nt
CCc1ccc(C(=O)Nc2ccc(OC)c(S(=O)(=O)N3CCOCC3)c2)cc1,99.9,26.4,11.5,9.6,1.0,-26.4,nt,nt
CCCc1nc2oc3ccccc3c(=O)c2c(=O)n1-c1ccc(C)cc1,95.8,nt,0.0,80.7*,6.4,nt,76.0*,67.8*
O=C(NCC1COCCO1)C1CCN(S(=O)(=O)c2ccc(Br)s2)CC1 (stereo unspecified),nt,nt,nt,nt,-2.5,nt,nt,nt
O=[N+]([O-])c1ccccc1-c1nc(-c2ccc(Br)o2)no1,105.9,-2.0,6.4,112.1*,5.3,2.0,109.2*,47.1*
Nc1ccc(O)c2c1C(=O)c1ccccc1C2=O,108.3,29.9,28.1,5.8,3.2,-29.9,nt,nt
CCOC(=O)Cc1cc(-c2ccc(O)cc2)nc2ccc3ccccc3c12,98.9,48.3,nt,101.5*,-2.8,-48.3,91.8*,nt
O=C1c2ccccc2NC(c2ccc3c(c2)OCO3)N1O (stereo unspecified),104.0,-9.6,nt,122.1*,3.7,9.6,133.5*,24.7*
COc1ccc(-n2c(SCC(=O)NC3CCCCCC3)nnc2-c2ccncc2)cc1,nt,nt,nt,nt,1.9,nt,nt,nt
CCCCNC(=S)Nc1cccc2cnccc12,96.0,-15.6,-36.2,89.0*,-2.1,15.6,61.1*,12.5*
COCC(=O)Nc1nnc(-c2ccc(C(C)(C)C)cc2)s1,113.4,-14.4,1.7,85.8*,2.4,14.4,98.9*,29.7*
COc1ccc(-c2[nH]ncc2/C=N\NS(=O)(=O)c2ccccc2)cc1OC,93.6,-24.3,22.3,91.8*,-0.7,24.3,33.0,23.9*
O=S1(=O)c2ccc(Br)cc2OC[C@@H](Cc2ccccc2)N1Cc1cn(Cc2ccc(Cl)cc2)nn1,nt,nt,nt,nt,-6.4,nt,nt,nt
Cn1ncc2c(Nc3ccc(Cl)cc3)ncnc21,98.3,11.5,16.1,4.4,-0.4,-11.5,nt,nt
SMILES,CR mimetic SO,SR-BI HDL uptake,Lipid droplet,AHR act,SMARCA2 act,SR-BI DiI-HDL act,AHR act confirm,PXR counter
Fc1ccc(-c2csc(NC(=S)Nc3ccccc3)n2)cc1,90.7,62.5,6.3,83.8*,-2.2,-62.5,78.5*,32.0*
Clc1ccccc1Nc1nc(-c2cccnc2)cs1,97.4,1.8,-13.5,114.3*,2.5,-1.8,128.6*,15.6*
COc1ccc2nc(NC(=O)CSc3n[nH]c(N)n3)sc2c1,94.8,9.6,nt,93.6*,0.4,-9.6,108.3*,21.5*
O=C(Nc1ccc(Cl)cc1)c1sccc1-n1cccc1,98.4,40.3,-19.7,138.1*,1.8,-40.3,144.6*,28.3*
COc1ccc(-n2c(=O)c3ccccc3n(CC(=O)c3ccccc3)c2=O)cc1OC,94.4,nt,6.4,-2.9,-1.3,nt,nt,nt
O=C(Nc1ccccc1)Nc1cc(Cl)cc(Cl)c1,109.6,43.7,10.9,18.6,-3.6,-43.7,nt,nt
CCCCCCCCN1C(=O)[C@@H](CC(=O)NCCCC)C[C@@]2(C(=O)OC)C1=C[C@H](COCc1ccccc1)O[C@@H]2C,nt,nt,nt,nt,-1.1,nt,nt,nt
CCOC(=O)C1CCN(C(=O)Nc2cccc(Cl)c2)CC1,106.6,-11.5,-15.1,0.3,-4.5,11.5,nt,nt
C[C@H]1Cn2nncc2Cn2c3ccccc3c(=O)n21,nt,nt,nt,nt,-0.3,nt,nt,nt
Cc1ccc(NC(=O)c2noc3c2CCc2ccccc2-3)cc1,103.5,1.3,25.5,101.8*,0.4,-1.3,133.0*,20.3*
CCOC(=O)N[C@H](C(=O)N1CCC[C@H]1C(=O)NCCc1ccccc1Cl)C1CCCCC1,nt,nt,nt,nt,0.0,nt,nt,nt
C/C(=N\NC(=O)c1cccc([N+](=O)[O-])c1)c1cccs1,115.1,-2.8,27.9,80.9*,2.9,2.8,78.9*,30.7*
O=C1N=C(c2ccccc2)S/C1=C\c1cccs1,129.7,-14.0,5.4,15.3,2.0,14.0,nt,nt
COc1ccc2c(c1)C(=NNc1ccc(C(=O)O)cc1)c1cc(OC)ccc1-2,95.9,-3.3,-3.3,85.7*,-1.4,3.3,108.4*,11.4*
Cc1cc(Br)ccc1NC(=O)CN(C)C(=O)c1cc([N+](=O)[O-])ccc1N1CCOCC1,110.6,5.5,nt,92.0*,-1.8,-5.5,84.0*,53.0*
C=Cc1ccc(C(=O)N2CCC(n3nnc4ncccc43)CC2)cc1,nt,nt,nt,nt,-0.8,nt,nt,nt
O=C(CCc1nnc(CCCc2ccccc2)o1)NCCc1ccccc1,123.0,9.2,-12.8,2.8,1.3,-9.2,nt,nt
N=c1n(CC(=O)c2ccc(Br)cc2)c2ccccc2n1Cc1ccccc1,108.9,6.3,nt,124.2*,-0.2,-6.3,81.3*,46.4*
Cc1ccc(F)c(NC(=S)Nc2cccc3ccccc23)c1,109.0,-8.8,0.0,94.4*,-0.5,8.8,9.1,106.4*
CCOC(=O)N(C)[C@H]1C[C@H]2c3cc(-c4ccccc4C)ccc3CCN2C[C@H]1[C@H](C)O,nt,nt,nt,nt,-5.8,nt,nt,nt
